# From ChEMBL document CHEMBL1129356, “Novel 3,7-diheterabicyclo[3.3.1]nonanes that possess predominant class III antiarrhythmic activity in 1-4 day post infarction dog models: X-ray diffraction analysis of 3-[4-(1H-imidazol-1-yl)benzoyl]-7-isopropyl-3,7-diazabicyclo[3.3.1]nona ne dihydroperchlorate” (1996)
# The source made the active and inactive calls.
# What was measured:
# [1] = test system: Canis familiaris; experiment: Antiarrhythmic property Mean blood pressure (drug free) is compared to Lidocaine using doses(3 and 6 mg/kg).; type: functional, Canis lupus familiaris
# Procedure, shortened: (§1)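 Mongrel dogs (~12–25 kg), 1–4 days after coronary occlusion leaving a surviving epicardial rim, anesthetized with sodium pentobarbital (~30 mg/kg). 12-lead ECG monitored throughout. Agent given iv at 3 and 6 mg/kg. Parameters recorded before (drug free) and after dosing. Programmed electrical stimulation tested SVT inducibility (≥250 beats/min, ≥30 s) at baseline, ~2–5 min after each dose, and at 30 min.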
# [2] = test system: Canis familiaris; experiment: Antiarrhythmic property ventricular effective refractory period(post drug) is compared to lidocaine(2) using doses(3 and 6 mg/kg); No effect; type: functional, organism-based; set-up: dose 6 mg/kg; conditions: Canis lupus familiaris; Heart; procedure, shortened: as §1
# [3] = test system: Canis familiaris; experiment: (§2) Antiarrhythmic property A-V nodal conduction time(post drug) is compared to lidocaine(2) using dose (3 and 6 mg/kg); No effect; type: functional, organism-based; set-up: dose 6 mg/kg; conditions: Canis lupus familiaris; Heart; procedure, shortened: as §1
# [4] = test system: Canis familiaris; experiment: Antiarrhythmic property Heart rate (post drug) is compared to Lidocaine using doses(3 and 6 mg/kg). system.; type: functional, Canis lupus familiaris; procedure, shortened: as §1
# [5] = test system: Canis familiaris; experiment: Antiarrhythmic property ventricular effective refractory period(drug free) is compared to lidocaine(2) using doses(3 and 6 mg/kg); No effect; type: functional, organism-based; set-up: dose 6 mg/kg; conditions: Canis lupus familiaris; Heart; procedure, shortened: as §1
# [6] = test system: Canis familiaris; experiment: Antiarrhythmic property Mean blood pressure(post drug) is compared to Lidocaine using doses(3 and 6 mg/kg); type: functional, Canis lupus familiaris; procedure, shortened: as §1
# [7] = test system: Canis familiaris; experiment: Antiarrhythmic property Heart rate (drug free) is compared to Lidocaine using doses (3 and 6 mg/kg).; type: functional, Canis lupus familiaris; procedure, shortened: as §1
# [8] = test system: Canis familiaris; experiment: Antiarrhythmic property compared to lidocaine(2) using doses(3 and 6 mg/kg). Time required for the ventricular myocardium to undergo depolarization and repolarization (drug free); No effect; type: functional, organism-based; set-up: dose 6 mg/kg; conditions: Canis lupus familiaris
# Procedure, shortened: (§3)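 Mongrel dogs (about 12–25 kg), 1–4 days after coronary occlusion infarction, under sodium pentobarbital (~30 mg/kg) with 12-lead ECG monitoring. Agents and lidocaine were given iv at 3 and 6 mg/kg. Programmed ventricular stimulation was applied at baseline, about 2–5 min after each dose, and at 30 min. SVT was defined as ≥250 beats/min lasting ≥30 s. Pre means drug-free; post means after dosing.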
# [9] = test system: Canis familiaris; experiment: (§4) Antiarrhythmic property Nonsustained ventricular tachycardia is compared to lidocaine(2) using dose of (3 and 6 mg/kg); type: functional, Canis lupus familiaris, Heart; procedure, shortened: as §1
# [10] = test system: Canis familiaris; experiment: (§5) Antiarrhythmic property A-V nodal conduction time(drug free) is compared to lidocaine(2) using doses(3 and 6 mg/kg); No effect; type: functional, organism-based; set-up: dose 6 mg/kg; conditions: Canis lupus familiaris; Heart; procedure, shortened: as §1
# [11] = test system: Canis familiaris; experiment: Antiarrhythmic property His-Purkinje conduction time(post drug) is compared to lidocaine(2) using dose(3 and 6 mg/kg); No effect; type: functional, organism-based; set-up: dose 6 mg/kg; conditions: Canis lupus familiaris; His-Purkinje system; procedure, shortened: as §3
# [12] = test system: Canis familiaris; experiment: Antiarrhythmic property His-Purkinje conduction time(drug free) is compared to lidocaine(2) using doses(3 and 6 mg/kg); No effect; type: functional, organism-based; set-up: dose 6 mg/kg; conditions: Canis lupus familiaris; His-Purkinje system; procedure, shortened: as §3
# [13] = test system: Canis familiaris; experiment: Antiarrhythmic property compared to lidocaine(2) using doses(3 and 6 mg/kg). Time required for the ventricular myocardium to undergo depolarization and repolarization ((post drug); No effect; type: functional, organism-based; set-up: dose 6 mg/kg; conditions: Canis lupus familiaris; procedure, shortened: as §3
# [14] = test system: Canis familiaris; experiment: Antiarrhythmic property His-Purkinje conduction time(post drug) is compared to lidocaine(2) using doses(3 and 6 mg/kg) measures; type: functional, Canis lupus familiaris, His-Purkinje system; procedure, shortened: as §1
# [15] = test system: Canis familiaris; experiment: Antiarrhythmic property His-Purkinje conduction time(drug free) is compared to lidocaine(2) using doses(3 and 6 mg/kg) measures; type: functional, Canis lupus familiaris, His-Purkinje system; procedure, shortened: as §1
# [16] = test system: Canis familiaris; experiment: Antiarrhythmic property ventricular effective refractory period(post drug) is compared to lidocaine(2) using doses(3 and 6 mg/kg); type: functional, Canis lupus familiaris, Heart; procedure, shortened: as §3
# [17] = test system: Canis familiaris; experiment: Tested for antiarrhythmic property by measuring ability to decrease heart rate(drug free) is compared to Lidocaine using doses (3 and 6 mg/kg).; type: functional, Canis lupus familiaris; procedure, shortened: as §3
# [18] = test system: Canis familiaris; experiment: Antiarrhythmic property A-V nodal conduction time(drug free) is compared to lidocaine(2) using doses(3 and 6 mg/kg); type: functional, Canis lupus familiaris, Heart; procedure, shortened: as §3
# [19] = test system: Canis familiaris; experiment: Tested for antiarrhythmic property by measuring ability to decrease Mean blood pressure(post drug) is compared to Lidocaine using doses(3 and 6 mg/kg); type: functional, Canis lupus familiaris; procedure, shortened: as §3
# [20] = test system: Canis familiaris; experiment: Antiarrhythmic property A-V nodal conduction time(post drug) is compared to lidocaine(2) using doses(3 and 6 mg/kg); type: functional, Canis lupus familiaris, Heart; procedure, shortened: as §3
# [21] = test system: Canis familiaris; experiment: Antiarrhythmic property is compared to lidocaine(2) using doses(3 and 6 mg/kg). Time required for the ventricular myocardium to undergo depolarization and repolarization (drug free); type: functional, Canis lupus familiaris; procedure, shortened: as §3
# [22] = test system: Canis familiaris; experiment: Antiarrhythmic property is compared to lidocaine(2) using doses(3 and 6 mg/kg). Time required for the ventricular myocardium to undergo depolarization and repolarization ((post drug); type: functional, Canis lupus familiaris; procedure, shortened: as §3
# [23] = test system: Canis familiaris; experiment: Tested for antiarrhythmic property by measuring ability to decrease Mean blood pressure (drug free) is compared to Lidocaine using doses(3 and 6 mg/kg).; type: functional, Canis lupus familiaris; procedure, shortened: as §3
# [24] = test system: Canis familiaris; experiment: Antiarrhythmic property ventricular effective refractory period(drug free) is compared to lidocaine(2) using doses(3 and 6 mg/kg); type: functional, Canis lupus familiaris, Heart; procedure, shortened: as §3
# [25] = test system: Canis familiaris; experiment: Tested for antiarrhythmic property by measuring ability to decrease heart rate(post drug) is compared to Lidocaine using doses(3 and 6 mg/kg).; type: functional, Canis lupus familiaris; procedure, shortened: as §3
# [26] = test system: Canis familiaris; experiment: as §4; type: functional, Canis lupus familiaris, Heart; procedure, shortened: as §3; remark: listed apart in the source
# [27] = test system: Canis familiaris; experiment: Tested for antiarrhythmic property by measuring ability to decrease Mean blood pressure (post drug) is compared to Lidocaine using doses(3 and 6 mg/kg); type: functional, Canis lupus familiaris; procedure, shortened: as §3
# [28] = test system: Canis familiaris; experiment: Antiarrhythmic property His-Purkinje conduction time(post drug) is compared to lidocaine(2) using doses(3 and 6 mg/kg); No effect; type: functional, organism-based; set-up: dose 6 mg/kg; conditions: Canis lupus familiaris; His-Purkinje system; procedure, shortened: as §3
# [29] = test system: Canis familiaris; experiment: Tested for antiarrhythmic property by measuring ability to decrease heart rate (drug free) is compared to Lidocaine using doses (3 and 6 mg/kg).; type: functional, Canis lupus familiaris; procedure, shortened: as §3
# [30] = test system: Canis familiaris; experiment: Antiarrhythmic property A-V nodal conduction time(post drug) is compared to lidocaine(2) using dose (3 and 6 mg/kg); type: functional, Canis lupus familiaris, Heart; procedure, shortened: as §3
# [31] = test system: Canis familiaris; experiment: Tested for antiarrhythmic property by measuring ability to decrease heart rate (post drug) is compared to Lidocaine using doses (3 and 6 mg/kg); type: functional, Canis lupus familiaris; procedure, shortened: as §3
# [32] = test system: Canis familiaris; experiment: Antiarrhythmic properties are compared to lidocaine(2) using doses(3 and 6 mg/kg) ventricular effective refractory period(drug free); No effect; type: functional, organism-based; set-up: dose 6 mg/kg; conditions: Canis lupus familiaris; Heart; procedure, shortened: as §3
# [33] = test system: Canis familiaris; experiment: Antiarrhythmic properties are compared to lidocaine(2) using doses(3 and 6 mg/kg) measures His-Purkinje conduction time(post drug); No effect; type: functional, organism-based; set-up: dose 6 mg/kg; conditions: Canis lupus familiaris; His-Purkinje system; procedure, shortened: as §3
# [34] = test system: Canis familiaris; experiment: Antiarrhythmic properties are compared to lidocaine(2) using doses(3 and 6 mg/kg) ventricular effective refractory period(post drug); No effect; type: functional, organism-based; set-up: dose 6 mg/kg; conditions: Canis lupus familiaris; Heart; procedure, shortened: as §3
# [35] = test system: Canis familiaris; experiment: (§6) Antiarrhythmic properties are compared to lidocaine(2) using doses(3 and 6 mg/kg) measures His-Purkinje conduction time(drug free); No effect; type: functional, organism-based; set-up: dose 6 mg/kg; conditions: Canis lupus familiaris; His-Purkinje system; procedure, shortened: as §3
# [36] = test system: Canis familiaris; experiment: Antiarrhythmic properties are compared to lidocaine(2) using doses(3 and 6 mg/kg).Tested for time required for the ventricular myocardium to undergo depolarization and repolarization (drug free); No effect; type: functional, organism-based; set-up: dose 6 mg/kg; conditions: Canis lupus familiaris; procedure, shortened: as §3
# [37] = test system: Canis familiaris; experiment: as §5; type: functional, organism-based; set-up: dose 6 mg/kg; conditions: Canis lupus familiaris; Heart; procedure, shortened: as §3; remark: listed apart in the source
# [38] = test system: Canis familiaris; experiment: as §2; type: functional, organism-based; set-up: dose 6 mg/kg; conditions: Canis lupus familiaris; Heart; procedure, shortened: as §3; remark: listed apart in the source
# [39] = test system: Canis familiaris; experiment: Antiarrhythmic properties are compared to lidocaine(2) using doses(3 and 6 mg/kg). Time required for the ventricular myocardium to undergo depolarization and repolarization (drug free); No effect; type: functional, organism-based; set-up: dose 6 mg/kg; conditions: Canis lupus familiaris; procedure, shortened: as §3
# [40] = test system: Canis familiaris; experiment: Antiarrhythmic properties are compared to lidocaine(2) using doses(3 and 6 mg/kg). Tested for time required for the ventricular myocardium to undergo depolarization and repolarization ((post drug); No effect; type: functional, organism-based; set-up: dose 6 mg/kg; conditions: Canis lupus familiaris; procedure, shortened: as §3
# [41] = test system: Canis familiaris; experiment: Antiarrhythmic properties are compared to lidocaine(2) using doses(3 and 6 mg/kg). Time required for the ventricular myocardium to undergo depolarization and repolarization ((post drug); No effect; type: functional, organism-based; set-up: dose 6 mg/kg; conditions: Canis lupus familiaris; procedure, shortened: as §3
# [42] = test system: Canis familiaris; experiment: as §6; type: functional, organism-based; set-up: dose 6 mg/kg; conditions: Canis lupus familiaris; His-Purkinje system; procedure, shortened: as §3; remark: listed apart in the source
smiles,measurement,setting,value
c1ccc(CN2CC3CN(CC4CC4)CC(C2)C32SCCS2)cc1,MBP,[1],105 mmHg
same,VERP,[2],inactive
same,AH interval,[3],inactive
same,HR,[4],148 beats min-1
same,VERP,[5],inactive
same,MBP,[6],105 mmHg
same,HR,[7],148 beats min-1
same,QT,[8],inactive
same,NSVT,[9],3 mg/kg
same,AH interval,[10],inactive
same,HV interval,[11],inactive
same,HV interval,[12],inactive
same,QT,[13],inactive
Cl.c1ccc(CN2CC3CSCC(C3)C2)cc1,MBP,[1],99 mmHg
same,HV interval,[14],35 ms
same,HR,[4],165 beats min-1
same,MBP,[6],105 mmHg
same,HR,[7],162 beats min-1
same,HV interval,[15],30 ms
same,NSVT,[9],3 mg/kg
CC(C)N1CC2CC(CN(C(=O)c3ccc(N)cc3)C2)C1.Cl.Cl,VERP,[16],220 ms
same,HR,[17],130 beats min-1
same,AH interval,[18],55 ms
same,MBP,[19],77 mmHg
same,AH interval,[20],65 ms
same,QT,[21],210 ms
same,QT,[22],220 ms
same,MBP,[23],100 mmHg
same,NSVT,[24],6 mg/kg
same,HR,[25],115 beats min-1
CC(C)N1CC2CC(CN(C(=O)c3ccc(NS(C)(=O)=O)cc3)C2)C1.Cl,HR,[17],150 beats min-1
same,NSVT,[26],6 mg/kg
same,MBP,[23],95 mmHg
same,MBP,[27],95 mmHg
same,HR,[25],150 beats min-1
O=C(c1ccc(Cl)cc1)N1CC2CC(CN(CC3CC3)C2)C1,AH interval,[18],60 ms
same,QT,[21],215 ms
same,VERP,[26],220 ms
same,HV interval,[28],inactive
same,HR,[29],125 beats min-1
same,AH interval,[30],68 ms
same,QT,[22],250 ms
same,HV interval,[12],inactive
same,MBP,[23],88 mmHg
same,MBP,[27],98 mmHg
same,VERP,[24],170 ms
same,HR,[25],105 beats min-1
CC(C)N1CC2CC(CN(C(=O)c3ccc(NS(C)(=O)=O)cc3)C2)C1 [listing 1 of 2 here],HR,[31],150 beats min-1
same,MBP,[19],50 mmHg
same,NSVT,[26],6 mg/kg
same,HR,[29],150 beats min-1
same,MBP,[23],70 mmHg
CC(C)N1CC2CC(CN(C(=O)c3ccc(NS(C)(=O)=O)cc3)C2)C1 [listing 2 of 2 here],HV interval,[32],inactive
same,VERP,[32],inactive
same,HV interval,[33],inactive
same,VERP,[34],inactive
same,HV interval,[35],inactive
same,OT interval,[36],inactive
same,AH interval,[37],inactive
same,NE,[37],inactive
same,AH interval,[38],inactive
same,OT,[39],inactive
same,OT interval,[40],inactive
same,OT,[41],inactive
same,HV interval,[42],inactive
